Measurements collected from several papers.
Compare with care: the assays were run in different laboratories.
Cell line: HepG2
Effect on: cell growth or viability

| SMILES | technique | time | CC50 |
| --- | --- | --- | --- |
| CC(C)N(c1ccc(NC(=O)CN(C)c2ccccc2N2CCCC2=O)cc1)c1ccc(Cl)c(F)c1 | ATP luminescence | 48 h | > 40 µM |
| CN1CCN(c2cccc(-c3ccc4ncnc(Nc5ccc([N+](=O)[O-])c(C(F)(F)F)c5)c4c3)c2)CC1 | MTT | 48 h | 34 µM |
| CC(C)N(c1ccc(Cl)c(F)c1)c1ccc(NC(=O)CN(C)c2ccccc2N2CCCC2=O)c(F)c1 | ATP luminescence | 48 h | > 40 µM |
| O=[N+]([O-])c1ccc(Nc2ncnc3ccc(-c4cccc(N5CCOCC5)c4)cc23)cc1C(F)(F)F | MTT | 48 h | > 40 µM |
| N=C(CC(O)c1nc2ccccc2c2ccccc12)Nc1ccc(F)cc1 (centres unmarked) | neutral red | 24 h | 48.5 µM |
| CN1CCN(c2cccc(-c3ccc4ncnc(Nc5ccc(Cl)c(C(F)(F)F)c5)c4c3)c2)CC1 | MTT | 48 h | 15 µM |
| CC(=O)OC[C@H]1O[C@@H]([S-])[C@H](OC(C)=O)[C@@H](OC(C)=O)[C@@H]1OC(C)=O.CCP(CC)CC.[Au+] | ATP luminescence | 72 h | 9.81 µM |
| N=C(CC(O)c1nc2ccccc2c2ccc(Cl)cc12)Nc1ccc(F)cc1 (centres unmarked) | neutral red | 24 h | > 25 µM |
| c1cc(-c2ccc3ncnc(NC4CCOCC4)c3c2)cc(N2CCOCC2)c1 | MTT | 48 h | 26 µM |
| CC(C)N(c1ccc(C#N)cc1)c1ccc(NC(=O)CN(C)c2ccccc2N2CCCC2=O)cn1 | ATP luminescence | 48 h | > 40 µM |
| N=C(CC(O)c1nc2ccccc2c2ccc(Br)cc12)Nc1ccc(F)cc1 (centres unmarked) | neutral red | 24 h | > 25 µM |
| C[n+]1cc2c3c(ccc2c2ccc4cc5c(cc4c21)OCO5)OCO3 | ATP luminescence | 72 h | 9.44 µM |
| CCCCN(c1ccc(C)cc1)c1ccc(NC(=O)CN(C)c2ccccc2N2CCCC2=O)cc1 | ATP luminescence | 48 h | > 40 µM |
| O=C(Nc1ccncc1)c1cc([N+](=O)[O-])ccc1Cl | ATP luminescence | 72 h | 18.1 µM |
| Clc1ccc(Nc2ncnc3ccc(-c4cccc(N5CCOCC5)c4)cc23)cc1Cl | MTT | 48 h | > 40 µM |
| O=C1c2ccccc2C(=O)c2c(NCCc3ccc(O)cc3)ccc(NCCc3ccc(O)cc3)c21 | ATP luminescence | 72 h | 16.1 µM |
| CCC(C)N(c1ccc(C)cc1)c1ccc(NC(=O)CN(C)c2ccccc2N2CCCC2=O)cc1 (centres unmarked) | ATP luminescence | 48 h | > 40 µM |
